In PMC10335114 (RSC Advances, 2023):

Tests used:
Type in all cases: biochemical
h-NTPDase3 = target: T1, h-NTPDase3 (Homo sapiens, UniProt O75355); assay: h-NTPDase3 enzyme inhibition, malachite green assay
T1 sequence (O75355 1-529): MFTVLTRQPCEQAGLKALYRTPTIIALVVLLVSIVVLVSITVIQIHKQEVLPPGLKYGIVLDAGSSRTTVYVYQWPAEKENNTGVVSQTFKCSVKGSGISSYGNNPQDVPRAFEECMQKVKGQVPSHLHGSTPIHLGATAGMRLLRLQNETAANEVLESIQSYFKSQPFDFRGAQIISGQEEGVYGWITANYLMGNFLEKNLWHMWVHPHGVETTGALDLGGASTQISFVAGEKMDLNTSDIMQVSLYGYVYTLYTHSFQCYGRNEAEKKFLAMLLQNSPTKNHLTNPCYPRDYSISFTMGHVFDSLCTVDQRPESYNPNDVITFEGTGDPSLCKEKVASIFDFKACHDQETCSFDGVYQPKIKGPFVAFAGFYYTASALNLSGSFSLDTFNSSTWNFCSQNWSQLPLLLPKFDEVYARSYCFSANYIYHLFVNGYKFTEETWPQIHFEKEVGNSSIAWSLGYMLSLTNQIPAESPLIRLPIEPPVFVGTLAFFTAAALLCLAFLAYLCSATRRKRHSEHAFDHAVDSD
Procedure, shortened: (§1)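 Malachite green assay in 50 mM Tris-HCl, 5 mM CaCl2, pH 7.4. Test compound at 100 μM, in triplicate, incubated 10 min with enzyme: h-NTPDase1 12 ng, h-NTPDase2 37 ng, h-NTPDase3 43 ng, h-NTPDase8 63 ng. Plate read at 630 nm, then substrate (100 μM) added and incubated 15 min at 37 °C. Malachite green reagent added and reading taken up to 6 min.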

h-NTPDase2 = target: T2, h-NTPDase2 (Homo sapiens, UniProt Q9Y5L3); assay: h-NTPDase2 enzyme inhibition, malachite green assay; details: for h-NTPDase2 IC50 ± SEM: triplicate, determined for compounds with over 50% inhibition at 100 μM; for inhibition at 100 µM: read-out: h-NTPDase2 % inhibition ± S.D
T2 sequence (Q9Y5L3 1-495): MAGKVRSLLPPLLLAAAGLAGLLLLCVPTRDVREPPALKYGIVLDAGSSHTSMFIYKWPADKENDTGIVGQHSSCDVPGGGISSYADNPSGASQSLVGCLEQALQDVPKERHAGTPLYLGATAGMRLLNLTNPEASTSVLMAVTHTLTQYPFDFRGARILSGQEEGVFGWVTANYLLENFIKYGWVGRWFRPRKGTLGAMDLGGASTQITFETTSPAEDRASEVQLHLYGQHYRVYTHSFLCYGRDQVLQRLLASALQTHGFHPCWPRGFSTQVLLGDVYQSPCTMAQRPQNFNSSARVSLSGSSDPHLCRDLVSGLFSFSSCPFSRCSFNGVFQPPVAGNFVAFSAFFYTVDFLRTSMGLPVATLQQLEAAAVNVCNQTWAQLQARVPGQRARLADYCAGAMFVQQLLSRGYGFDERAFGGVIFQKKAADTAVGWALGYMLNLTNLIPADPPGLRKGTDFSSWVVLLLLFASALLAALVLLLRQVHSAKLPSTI
Procedure, shortened: as §1

h-NTPDase8 = target: T3, h-NTPDase8 (Homo sapiens, UniProt Q5MY95); assay: h-NTPDase8 enzyme inhibition, malachite green assay; details: for inhibition at 100 µM: read-out: h-NTPDase8 % inhibition ± S.D
T3 sequence (Q5MY95 1-495): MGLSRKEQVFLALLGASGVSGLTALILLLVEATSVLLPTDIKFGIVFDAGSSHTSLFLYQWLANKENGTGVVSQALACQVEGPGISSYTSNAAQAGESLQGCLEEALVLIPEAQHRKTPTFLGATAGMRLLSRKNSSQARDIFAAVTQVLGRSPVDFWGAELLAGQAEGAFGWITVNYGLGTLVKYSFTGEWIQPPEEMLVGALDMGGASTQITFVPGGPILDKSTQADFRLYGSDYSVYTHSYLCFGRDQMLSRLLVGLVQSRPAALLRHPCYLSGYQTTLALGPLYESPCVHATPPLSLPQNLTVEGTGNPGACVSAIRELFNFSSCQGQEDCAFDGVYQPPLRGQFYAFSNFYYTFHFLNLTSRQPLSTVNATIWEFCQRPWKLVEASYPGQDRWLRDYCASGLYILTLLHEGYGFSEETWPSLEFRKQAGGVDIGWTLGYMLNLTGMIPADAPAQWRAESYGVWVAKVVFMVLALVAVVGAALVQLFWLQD
Procedure, shortened: as §1

h-NTPDase1 = target: T4, h-NTPDase1 (Homo sapiens, UniProt P49961); assay: h-NTPDase1 enzyme inhibition, malachite green assay; details: for inhibition at 100 µM: read-out: h-NTPDase1 % inhibition ± S.D
T4 sequence (P49961 1-510): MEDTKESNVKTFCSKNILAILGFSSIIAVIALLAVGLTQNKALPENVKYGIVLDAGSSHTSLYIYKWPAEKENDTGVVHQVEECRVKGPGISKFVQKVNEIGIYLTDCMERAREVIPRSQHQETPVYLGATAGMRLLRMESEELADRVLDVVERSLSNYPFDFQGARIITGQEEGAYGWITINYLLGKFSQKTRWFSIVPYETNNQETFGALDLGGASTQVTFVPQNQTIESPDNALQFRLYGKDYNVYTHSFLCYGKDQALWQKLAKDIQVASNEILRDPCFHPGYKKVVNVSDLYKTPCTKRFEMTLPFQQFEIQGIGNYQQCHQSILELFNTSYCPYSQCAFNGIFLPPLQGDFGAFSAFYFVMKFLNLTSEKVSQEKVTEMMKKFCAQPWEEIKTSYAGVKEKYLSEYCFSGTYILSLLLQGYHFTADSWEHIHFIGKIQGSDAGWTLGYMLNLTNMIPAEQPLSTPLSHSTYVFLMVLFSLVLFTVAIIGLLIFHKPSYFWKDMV
Procedure, shortened: as §1

Row | IC50 (h-NTPDase3) | IC50 (h-NTPDase2) | h-NTPDase2 IC50 ± SEM (h-NTPDase2) | inhibition at 100 µM (h-NTPDase8) | IC50 (h-NTPDase1) | inhibition at 100 µM (h-NTPDase2) | IC50 (h-NTPDase8) | inhibition at 100 µM (h-NTPDase1) | inhibition at 100 µM (h-NTPDase3; read-out: h-NTPDase3 % inhibition ± S.D) | SMILES
1 | 0.2 ± 0.07 µM | 0.13 ± 0.01 µM | sub-micromolar | – | – | – | 2.46 ± 0.09 µM | 36 ± 2.4% | – | O=C(NC1CC1)c1cc(S(=O)(=O)NC2CC2)ccc1Cl [4d, 2-chloro-N-cyclopropyl-5-(N-cyclopropylsulfamoyl)benzamide]
2 | 3.16 ± 0.12 µM | 0.29 ± 0.07 µM | sub-micromolar | 36 ± 1.7% | – | – | – | 37 ± 1.3% | – | COc1ccc(NC(=O)c2cc(S(=O)(=O)NCc3ccccc3)ccc2Cl)cc1 [3j, 5-(N-benzylsulfamoyl)-2-chloro-N-(4-methoxyphenyl)benzamide]
3 | – | – | – | – | – | – | 101 ± 2.34 µM | – | – | Cc1ccc(C(=O)Nc2ccc(S(=O)(=O)O)c3cc(S(=O)(=O)O)cc(S(=O)(=O)O)c23)cc1NC(=O)c1cccc(NC(=O)Nc2cccc(C(=O)Nc3cc(C(=O)Nc4ccc(S(=O)(=O)O)c5cc(S(=O)(=O)O)cc(S(=O)(=O)O)c45)ccc3C)c2)c1 [Suramin, reference compound]

The remaining lines, values behind:

Row | SMILES | IC50 (h-NTPDase3) | IC50 (h-NTPDase2) | h-NTPDase2 IC50 ± SEM (h-NTPDase2) | inhibition at 100 µM (h-NTPDase8) | IC50 (h-NTPDase1) | inhibition at 100 µM (h-NTPDase2) | IC50 (h-NTPDase8) | inhibition at 100 µM (h-NTPDase1) | inhibition at 100 µM (h-NTPDase3; read-out: h-NTPDase3 % inhibition ± S.D)
4 | COc1ccc(NC(=O)c2cccc(S(=O)(=O)N3CCOCC3)c2)cc1 [3f, N-(4-methoxyphenyl)-3-(morpholinosulfonyl)benzamide] | 6.71 ± 0.04 µM | 0.27 ± 0.08 µM | sub-micromolar | 29 ± 4.5% | > 100 µM | – | – | – | –
5 | O=C(c1cc(S(=O)(=O)Nc2ccc(Br)cc2)ccc1Cl)N1CCOCC1 [3i, N-(4-bromophenyl)-4-chloro-3-(morpholine-4-carbonyl)benzenesulfonamide] | 0.72 ± 0.11 µM | – | – | 32 ± 3.5% | 2.88 ± 0.13 µM | 43 ± 1.4% | – | – | –
6 | O=C(O)c1cc(S(=O)(=O)NC2CC2)ccc1Cl [2d, 2-chloro-5-(N-cyclopropylsulfamoyl)benzoic acid] | – | – | – | – | – | 19 ± 0.9% | 0.28 ± 0.07 µM | 3 ± 1.2% | 41 ± 1.4%
